Experimental data: ChEMBL document CHEMBL4038269, “Design, synthesis and evaluation of novel feruloyl-donepezil hybrids as potential multitarget drugs for the treatment of Alzheimer's disease” (Eur J Med Chem, 2017)
The source made the active and inactive calls.

Key:
[1] = system: SH-SY5Y; assay: Antioxidant activity in human SH-SY5Y cells assessed as increase in GSH level at 20 uM after 24 hrs by MCB probe based assay relative to control; assay type: functional
Outline: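 SH-SY5Y cells (DMEM, 10% FBS, 37 °C, 5% CO2) seeded at 2 x 10^4 cells/well and grown 24 h. Treated with 20 µM compound for 3-24 h. Then 50 µM monochlorobimane in PBS for 30 min at 37 °C. GSH fluorescence read at ex 360/em 465 nm, as % of control cells. Mean ± SD of three independent experiments.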

[2] = system: Mus musculus; assay: Antinociceptive activity in carrageenan-induced Swiss mouse model of mechanical hyperalgesia at 100 umol/kg, po pretreated for 1 hr followed by carrageenan challenge measured at 3 hrs to 7 hrs post dose by Von Frey filament assay; assay type: functional, organism-based
Outline: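 Male Swiss mice (n=8) dosed orally with 100 µmol/kg or vehicle 1 h before intraplantar carrageenan (100 µg/paw). Mechanical threshold measured by up-and-down Von Frey method after 60 min acclimation on a wire screen. Started at 0.4 g filament, ≥6 trials at 10 s intervals, about 4 s per application. Reported as mean threshold in grams ± SEM.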

[3] = biological target: Acetylcholinesterase (Electrophorus electricus, UniProt O42275); assay: Inhibition of Electrophorus electricus AChE using acetylthiocholine iodide as substrate pretreated for 10 mins followed by substrate addition measured at 12 secs interval for 5 mins by Ellman's method
[4] = system: Mus musculus; assay: Antiinflammatory activity in formalin-induced nociception Swiss mouse model assessed as reduction in time spent licking formalin injected hind paw during inflammatory phase at 100 umol/kg, po pretreated for 1 hr followed by formalin challenge measured after 20 to 30 mins; assay type: functional, organism-based
Outline: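 Male Swiss mice (22-28 g), n=8 per group, given oral vehicle (saline + DMSO 2%) or 100 µmol/kg 1 h before formalin (5% in 0.9% saline, 20 µl) into the right hind paw sub-plantar region. Morphine 39 µmol/kg i.p. was given 30 min before. Paw-licking time recorded at 0–5 min (neurogenic phase) and 20–30 min (inflammatory phase).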

[5] = system: Mus musculus; assay: In vivo inhibition of COX-1 activity in carrageenan-induced Swiss mouse serum at 100 umol/kg, po pretreated for 1 hr followed by carrageenan challenge after 3 hrs by ELISA relative to control; assay type: functional
Outline: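 Male Swiss mice given oral drug (100 µmol/kg) or vehicle 1 h before intraplantar carrageenan (legend: 400 µg/paw). At 3 h, animals anaesthetised with chloral hydrate and cardiac blood taken. Serum separated (1500 rpm, 20 min) and frozen at -70 °C. COX-1, COX-2 and 5-LOX measured by specific sandwich ELISA at 450 nm. Expressed as % enzymatic activity, mean ± SEM, n=8.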

Acetylcholinesterase, sequence (O42275 whole entry): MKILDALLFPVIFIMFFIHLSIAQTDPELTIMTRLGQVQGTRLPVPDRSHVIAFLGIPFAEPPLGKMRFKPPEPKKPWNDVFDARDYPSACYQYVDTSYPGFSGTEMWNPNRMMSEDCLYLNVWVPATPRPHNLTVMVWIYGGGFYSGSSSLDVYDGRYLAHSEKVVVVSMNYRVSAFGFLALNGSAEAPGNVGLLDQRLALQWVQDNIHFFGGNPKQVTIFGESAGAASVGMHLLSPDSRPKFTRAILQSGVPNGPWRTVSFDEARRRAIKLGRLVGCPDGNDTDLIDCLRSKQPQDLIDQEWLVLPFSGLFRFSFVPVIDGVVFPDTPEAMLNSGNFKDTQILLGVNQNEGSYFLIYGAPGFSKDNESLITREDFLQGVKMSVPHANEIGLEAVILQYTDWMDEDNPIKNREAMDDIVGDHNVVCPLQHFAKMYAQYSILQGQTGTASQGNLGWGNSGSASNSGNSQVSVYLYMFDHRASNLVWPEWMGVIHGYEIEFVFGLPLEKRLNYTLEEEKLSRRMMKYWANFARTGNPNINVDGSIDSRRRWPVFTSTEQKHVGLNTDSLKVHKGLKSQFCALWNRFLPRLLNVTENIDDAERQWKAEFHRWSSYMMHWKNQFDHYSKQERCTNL

Compound: COc1cc(/C=C/C(=O)OCC2CCN(Cc3ccccc3)CC2)ccc1O
- fold change (FC) [1]: 1.4
- Activity [2]: Active
- IC50 [3]: 460 nM
- Activity [4]: Active
- inhibition in vivo at 100 µmol/kg [5]: 40%
